What follows are compounds tested against T1, Cholecystokinin receptor (Rattus norvegicus, UniProt P30551+P30553) (assay: Inhibition of [125I]-CCK-8 binding to CCK receptors in rat pancreatic tissue). Settings: not given.
T1 sequence (P30551 whole entry): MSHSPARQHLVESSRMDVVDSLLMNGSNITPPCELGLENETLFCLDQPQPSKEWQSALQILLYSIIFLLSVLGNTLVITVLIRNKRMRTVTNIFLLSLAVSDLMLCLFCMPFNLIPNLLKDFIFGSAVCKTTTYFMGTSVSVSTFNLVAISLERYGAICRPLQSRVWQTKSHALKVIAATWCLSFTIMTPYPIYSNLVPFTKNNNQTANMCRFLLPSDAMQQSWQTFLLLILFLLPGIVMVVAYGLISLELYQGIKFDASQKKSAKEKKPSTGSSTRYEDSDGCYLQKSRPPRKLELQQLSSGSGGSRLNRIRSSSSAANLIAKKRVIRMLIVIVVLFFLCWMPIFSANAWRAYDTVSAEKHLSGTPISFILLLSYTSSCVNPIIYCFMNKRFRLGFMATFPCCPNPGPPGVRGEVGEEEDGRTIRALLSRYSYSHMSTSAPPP
T1 sequence (P30553 whole entry): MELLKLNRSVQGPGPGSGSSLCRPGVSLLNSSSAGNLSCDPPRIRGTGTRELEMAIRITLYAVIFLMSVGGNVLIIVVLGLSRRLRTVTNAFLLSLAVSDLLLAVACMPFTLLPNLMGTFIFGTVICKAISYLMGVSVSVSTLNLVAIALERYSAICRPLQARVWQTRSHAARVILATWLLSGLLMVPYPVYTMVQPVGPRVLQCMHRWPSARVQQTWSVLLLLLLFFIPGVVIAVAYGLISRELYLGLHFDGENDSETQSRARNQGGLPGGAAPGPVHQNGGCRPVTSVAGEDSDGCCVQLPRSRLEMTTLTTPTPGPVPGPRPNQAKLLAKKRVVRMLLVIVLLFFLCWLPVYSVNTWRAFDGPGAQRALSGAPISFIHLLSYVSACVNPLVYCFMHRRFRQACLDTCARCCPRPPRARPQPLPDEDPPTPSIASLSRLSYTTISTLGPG
Compound CC(C)(C)OC(=O)CN1C(=O)[C@H](NC(=O)c2cc3ccccc3[nH]2)CCc2ccccc21 has an IC50 of 0.003 µM.
In the case of CC(C)(C)OC(=O)CN1C(=O)[C@H](NC(=O)c2ccc3ccccc3c2)CCc2ccccc21, the IC50 is reported as 0.0042 µM.
For CC(C)(C)OC(=O)CN1C(=O)[C@@H](NC(=O)c2cc3ccccc3[nH]2)CCc2ccccc21, the IC50 was 0.2 µM.
In the case of CC(C)(C)OC(=O)CN1C(=O)C(NC(=O)c2ccc(Cl)cc2)CCc2ccccc21 (configuration not stated), the IC50 is reported as 0.13 µM.
Compound CCOC(=O)CN1C(=O)C(NC(=O)c2cc3ccccc3[nH]2)CCc2ccccc21 (configuration not stated) has an IC50 of 0.11 µM.
Work on CC(C)(C)OC(=O)CN1C(=O)C(N)CCc2ccccc21 (configuration not stated) yielded an IC50 of 100 µM.
Compound CC(C)(C)OC(=O)CN1C(=O)C(NC(=O)c2ccc(Cl)c(Cl)c2)CCc2ccccc21 (configuration not stated) has an IC50 of 0.028 µM.
Compound CC(C)(C)OC(=O)CN1C(=O)C(NC(=O)c2cc3ccccc3[nH]2)Cc2ccccc21 (configuration not stated) has an IC50 of 0.2 µM.
Work on CC(C)(C)OC(=O)CN1C(=O)C(NC(=O)c2cc3ccccc3[nH]2)CCCc2ccccc21 (configuration not stated) yielded an IC50 of 0.06 µM.
In the case of CC(C)(C)OC(=O)CN1C(=O)C(NC(=O)CCc2c[nH]c3ccccc23)CCc2ccccc21 (configuration not stated), the IC50 is reported as 2 µM.
Work on CC(C)(C)OC(=O)CN1C(=O)C(NC(=O)c2cc3ccccc3[nH]2)CCc2ccccc21 (configuration not stated) yielded an IC50 of 0.007 µM.
For O=C(NC1CCc2ccccc2N(Cc2ccccc2)C1=O)c1cc2ccccc2[nH]1 (configuration not stated), the IC50 was 0.035 µM.

These compounds were tested against T1, Cholecystokinin receptor (assay: Half-maximal inhibition of binding of [125I]CCK-8 to Cholecystokinin receptor in rat pancreatic tissue). Settings: not given.
Compound CC(C)(C)OC(=O)CN1C(=O)C(NC(=O)c2ccccc2)CCc2ccccc21 (configuration not stated) has an IC50 of 2.1 µM.
With CC(C)(C)OC(=O)CN1C(=O)C(NCc2ccc3ccccc3c2)CCc2ccccc21 (configuration not stated) the IC50 was 0.004 µM.
Work on O=C(O)CN1C(=O)C(NC(=O)c2ccc3ccccc3c2)CCc2ccccc21 (configuration not stated) yielded an IC50 of 2.3 µM.
With CC(C)(C)OC(=O)CN1C(=O)C(NC(=O)c2ccc3ccccc3c2)CCc2ccccc21 (configuration not stated) the IC50 was 0.0075 µM.
With CC(C)(C)OC(=O)CN1C(=O)C(NC(=O)Cc2ccc3ccccc3c2)CCc2ccccc21 (configuration not stated) the IC50 was 2.7 µM.
CN(C)c1ccc(C(=O)NC2CCc3ccccc3N(CC(=O)OC(C)(C)C)C2=O)cc1 (configuration not stated) was tested, and the IC50 was 50 µM.
With CN1C(=O)C(NC(=O)c2ccc3ccccc3c2)CCc2ccccc21 (configuration not stated) the IC50 was 6.8 µM.

Each compound was assayed on Mus musculus (assay: Dose rquired to inhibit CCK-induced gastric emptying in mice p.o.). Settings: Stomach, po.
Assay type: functional
Outline: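 Antagonism of CCK-8-induced inhibition of gastric emptying, with gastric emptying followed using a charcoal meal. Test agents were given orally, and the ED50 was taken as the oral dose (mg/kg) that antagonized the CCK-8 effect.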
With CC(C)(C)OC(=O)CN1C(=O)[C@H](NC(=O)c2ccc3ccccc3c2)CCc2ccccc21 the ED50 was 6.8 mg/kg.
Work on CC(C)(C)OC(=O)CN1C(=O)C(NC(=O)c2cc3ccccc3[nH]2)CCc2ccccc21 (configuration not stated) yielded an ED50 of 2.6 mg/kg.
CN1C(=O)[C@@H](NC(=O)c2cc3ccccc3[nH]2)N=C(c2ccccc2)c2ccccc21 [DEVAZEPIDE] showed an ED50 of 0.04 mg/kg.
